Assay [1] concerns the target Serine/threonine-protein kinase A-Raf (Homo sapiens) (UniProt P10398). The experiment in a line: Inhibition of recombinant human A-Raf (273 to end residues) at 1 uM using myelin as substrate incubated for 40 mins in presence of [gamma-33P]-ATP by scintillation counting method relative to control. In a few lines: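 Kinase panel profiling at 1 μM performed by Eurofins KinaseProfiler; percent inhibition reported as mean of two independent experiments.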

The target of assay [2] is Tyrosine-protein kinase SYK (Homo sapiens) (UniProt P43405). As to the kind of experiment: Inhibition of recombinant human full length SYK at 1 uM using poly(Glu, Tyr) 4:1 as substrate incubated for 40 mins in presence of [gamma-33P]-ATP by scintillation counting method relative to control.

SMILES strings stand for the structures.

These results are taken from ChEMBL document CHEMBL4406821, “Novel dual inhibitors targeting CDK4 and VEGFR2 synergistically suppressed cancer progression and angiogenesis” (Eur J Med Chem, 2019).

Chain of Serine/threonine-protein kinase A-Raf (Homo sapiens) (P10398 whole entry): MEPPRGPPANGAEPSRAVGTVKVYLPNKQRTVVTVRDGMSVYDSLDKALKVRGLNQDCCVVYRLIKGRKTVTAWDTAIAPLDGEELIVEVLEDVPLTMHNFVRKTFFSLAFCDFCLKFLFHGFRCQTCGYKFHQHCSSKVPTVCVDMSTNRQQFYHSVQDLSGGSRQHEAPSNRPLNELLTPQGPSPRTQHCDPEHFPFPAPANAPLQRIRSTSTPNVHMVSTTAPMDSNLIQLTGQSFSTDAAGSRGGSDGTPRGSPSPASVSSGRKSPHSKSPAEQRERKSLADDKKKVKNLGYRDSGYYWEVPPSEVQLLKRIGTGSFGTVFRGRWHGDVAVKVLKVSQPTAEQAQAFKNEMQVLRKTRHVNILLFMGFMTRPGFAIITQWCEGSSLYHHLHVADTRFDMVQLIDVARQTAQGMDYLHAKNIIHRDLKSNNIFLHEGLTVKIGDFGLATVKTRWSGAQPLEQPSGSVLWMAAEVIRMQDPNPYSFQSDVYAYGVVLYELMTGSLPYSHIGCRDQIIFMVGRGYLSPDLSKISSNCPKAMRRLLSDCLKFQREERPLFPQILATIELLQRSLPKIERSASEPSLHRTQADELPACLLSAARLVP

Consider `Cc1ccc(NC(=O)C2(C(=O)Nc3ccc(Nc4ncc(F)c(-c5cc(F)c6nc(C)n(C(C)C)c6c5)n4)cc3)CC2)cc1`, for which the inhibition is 19% in assay [1] and 49% in assay [2].
